The results in this text go back to ChEMBL document CHEMBL1137497, “4-arylcyclohexylalanine analogs as potent, selective, and orally active inhibitors of dipeptidyl peptidase IV” (Bioorg Med Chem Lett, 2007).

Data set [1] in a line: Plasma clearance in rat at 1 mg/kg, iv or 2 mg/kg, po. The data set is classed as ADME, organism-based. The gist of the method:
(§1)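 Pharmacokinetic parameters derived by noncompartmental analysis.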

Data set [2] in a line: Oral bioavailability in rat at 2 mg/kg. The data set is classed as ADME, organism-based. The note with it: in vivo. The gist of the method: as §1
Data set [3] can be described thus: Half life in rat. The class given is ADME, organism-based. The note with it: in vivo.
A short description of data set [4]: Oral bioavailability in rat. The class given is ADME, organism-based. The note with it: in vivo.
For the next data set, the target named is Dipeptidyl peptidase 8 (Homo sapiens, UniProt Q6V1X1). Nature of the data set: Inhibition of human DPP8.
Data set [5] deals with Mus musculus. Nature of the data set: Reduction in glucose excursion in mouse at 0.1 mg/kg, po administered 60 mins prior to dextrose challenge by oral glucose tolerance test. The arrangement: scale not given: the % may be the effect or the level left. The class given is functional. The gist of the method:
(§2)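 Single oral dose given 60 min before an oral dextrose challenge. Blood glucose was monitored, and glucose excursion was expressed as percent reduction relative to vehicle-dosed controls.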

In data set [6] the target is Voltage-gated inwardly rectifying potassium channel KCNH2 (Homo sapiens, UniProt Q12809). Nature of the data set: Inhibition of human ERG.
A short description of data set [7]: AUC in rat at 2 mg/kg, po. Conditions: plasma. The data set is classed as ADME, organism-based. Also noted: dose 2 mg/kg, route oral. The gist of the method:
as §1

Data set [8] can be described thus: Cmax in rat at 1 mg/kg, iv or 2 mg/kg, po. The data set is classed as ADME, organism-based. The note with it: in vivo. The gist of the method:
as §1

Data set [9] in a line: Half life in rat at 1 mg/kg, iv or 2 mg/kg, po. The data set is classed as ADME, organism-based. The note with it: in vivo. The gist of the method:
as §1

Another data set has as its system Canis familiaris. Nature of the data set: AUC in dog at 0.5 mg/kg, po. The data set is classed as ADME, organism-based, Canis lupus familiaris, Plasma. Also noted: dose 0.5 mg/kg, route oral. The note with it: in vivo. The gist of the method: as §1
Data set [10] in a line: Cmax in dog at 0.5 mg/kg, po. The data set is classed as ADME, organism-based, Canis lupus familiaris. Conditions: in vivo. The arrangement: dose 0.5 mg/kg, route oral. The procedure, abridged: as §1
Data set [11] in a line: Half life in dog at 0.5 mg/kg, po. The data set is classed as ADME, organism-based, Canis lupus familiaris. Also noted: dose 0.5 mg/kg, route oral. The note with it: in vivo. The procedure, abridged:
as §1

The nature of data set [12]: Oral bioavailability in dog at 0.5 mg/kg. The class given is ADME, organism-based, Canis lupus familiaris. The note with it: in vivo. The procedure, abridged:
as §1

Data set [13] is described as follows: AUC in rhesus monkey at 2 mg/kg, po. Also noted: dose 2 mg/kg, route oral. The note with it: plasma. The class given is ADME, organism-based, Macaca mulatta. The procedure, abridged:
as §1

Data set [14] is described as follows: Plasma clearance in rhesus monkey at 1 mg/kg, iv or 2 mg/kg, po. The class given is ADME, organism-based, Macaca mulatta. The procedure, abridged: as §1
A short description of data set [15]: Cmax in rhesus monkey at 1 mg/kg, iv or 2 mg/kg, po. The data set is classed as ADME, organism-based, Macaca mulatta. The note with it: in vivo. The gist of the method:
as §1

A short description of data set [16]: Half life in rhesus monkey at 1 mg/kg, iv or 2 mg/kg, po. The class given is ADME, organism-based, Macaca mulatta. Conditions: in vivo. The procedure, abridged: as §1
The nature of data set [17]: Oral bioavailability in rhesus monkey at 2 mg/kg. The data set is classed as ADME, organism-based, Macaca mulatta. Conditions: in vivo. The gist of the method: as §1
The subject of data set [18] is Mus musculus. Nature of the data set: Reduction in glucose excursion in mouse at 0.03 mg/kg, po administered 60 mins prior to dextrose challenge by oral glucose tolerance test. The data set is classed as functional. Also noted: scale not given: the % may be the effect or the level left. The procedure, abridged:
as §2

The nature of data set [19]: Plasma clearance in rat. The class given is ADME, organism-based.
The target of another data set is Dipeptidyl peptidase 9 (Homo sapiens, UniProt Q86TI2). Nature of the data set: Inhibition of human DPP9.

Where only a bound is given, the exact number is not on record here.

Chain of Voltage-gated inwardly rectifying potassium channel KCNH2 (Q12809 whole entry): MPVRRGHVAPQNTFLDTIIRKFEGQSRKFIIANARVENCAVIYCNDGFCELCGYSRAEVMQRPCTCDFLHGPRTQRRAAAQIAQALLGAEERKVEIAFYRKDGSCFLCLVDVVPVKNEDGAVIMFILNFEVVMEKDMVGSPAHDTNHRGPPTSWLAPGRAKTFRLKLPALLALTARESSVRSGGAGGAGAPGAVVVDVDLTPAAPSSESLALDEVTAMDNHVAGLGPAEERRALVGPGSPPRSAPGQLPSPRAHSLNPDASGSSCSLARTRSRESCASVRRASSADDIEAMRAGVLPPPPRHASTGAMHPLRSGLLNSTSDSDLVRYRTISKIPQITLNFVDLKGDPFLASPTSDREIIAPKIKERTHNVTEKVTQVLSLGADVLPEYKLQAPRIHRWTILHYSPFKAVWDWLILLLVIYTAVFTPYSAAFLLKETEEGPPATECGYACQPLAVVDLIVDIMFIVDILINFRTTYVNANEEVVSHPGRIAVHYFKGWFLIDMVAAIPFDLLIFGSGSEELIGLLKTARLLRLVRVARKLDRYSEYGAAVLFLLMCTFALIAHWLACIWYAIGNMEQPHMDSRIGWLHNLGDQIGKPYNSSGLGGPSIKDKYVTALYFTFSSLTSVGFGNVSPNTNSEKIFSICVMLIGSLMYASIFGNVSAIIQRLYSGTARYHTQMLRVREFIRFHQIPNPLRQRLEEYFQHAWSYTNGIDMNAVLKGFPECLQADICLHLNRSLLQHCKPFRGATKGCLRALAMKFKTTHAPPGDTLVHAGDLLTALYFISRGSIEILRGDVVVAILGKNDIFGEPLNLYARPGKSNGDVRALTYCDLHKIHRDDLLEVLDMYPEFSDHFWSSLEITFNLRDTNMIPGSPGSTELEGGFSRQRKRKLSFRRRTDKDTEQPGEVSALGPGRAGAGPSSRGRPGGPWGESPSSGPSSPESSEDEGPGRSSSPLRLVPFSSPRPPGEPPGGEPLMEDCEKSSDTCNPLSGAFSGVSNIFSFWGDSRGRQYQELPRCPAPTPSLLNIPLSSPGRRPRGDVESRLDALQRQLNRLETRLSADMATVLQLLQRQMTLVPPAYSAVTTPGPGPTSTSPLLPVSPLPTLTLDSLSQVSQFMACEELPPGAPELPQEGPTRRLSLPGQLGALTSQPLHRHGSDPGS
Chain of Dipeptidyl peptidase 8 (Q6V1X1 whole entry): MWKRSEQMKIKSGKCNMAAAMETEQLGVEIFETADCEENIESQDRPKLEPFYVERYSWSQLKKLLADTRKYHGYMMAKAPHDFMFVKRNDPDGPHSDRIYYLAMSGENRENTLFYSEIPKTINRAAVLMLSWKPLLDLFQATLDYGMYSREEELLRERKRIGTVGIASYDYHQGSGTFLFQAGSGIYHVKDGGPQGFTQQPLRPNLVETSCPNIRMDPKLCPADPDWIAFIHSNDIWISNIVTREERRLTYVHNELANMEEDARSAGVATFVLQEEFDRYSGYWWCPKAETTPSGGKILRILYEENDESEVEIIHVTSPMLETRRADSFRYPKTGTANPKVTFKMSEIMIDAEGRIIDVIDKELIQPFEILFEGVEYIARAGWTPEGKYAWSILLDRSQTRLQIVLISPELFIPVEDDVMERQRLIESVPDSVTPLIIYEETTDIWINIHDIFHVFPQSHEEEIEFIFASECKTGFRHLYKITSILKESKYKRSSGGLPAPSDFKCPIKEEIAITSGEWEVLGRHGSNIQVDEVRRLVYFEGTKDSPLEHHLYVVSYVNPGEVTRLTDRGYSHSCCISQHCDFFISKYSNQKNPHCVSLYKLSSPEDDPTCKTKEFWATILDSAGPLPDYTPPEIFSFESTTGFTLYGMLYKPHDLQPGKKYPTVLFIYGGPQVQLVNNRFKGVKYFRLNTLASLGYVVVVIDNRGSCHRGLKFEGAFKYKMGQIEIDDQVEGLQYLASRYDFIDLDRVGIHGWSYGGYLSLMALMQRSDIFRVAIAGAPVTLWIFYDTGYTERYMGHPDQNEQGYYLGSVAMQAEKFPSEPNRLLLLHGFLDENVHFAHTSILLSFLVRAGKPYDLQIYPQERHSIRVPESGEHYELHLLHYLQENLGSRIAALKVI
Chain of Dipeptidyl peptidase 9 (Q86TI2 whole entry): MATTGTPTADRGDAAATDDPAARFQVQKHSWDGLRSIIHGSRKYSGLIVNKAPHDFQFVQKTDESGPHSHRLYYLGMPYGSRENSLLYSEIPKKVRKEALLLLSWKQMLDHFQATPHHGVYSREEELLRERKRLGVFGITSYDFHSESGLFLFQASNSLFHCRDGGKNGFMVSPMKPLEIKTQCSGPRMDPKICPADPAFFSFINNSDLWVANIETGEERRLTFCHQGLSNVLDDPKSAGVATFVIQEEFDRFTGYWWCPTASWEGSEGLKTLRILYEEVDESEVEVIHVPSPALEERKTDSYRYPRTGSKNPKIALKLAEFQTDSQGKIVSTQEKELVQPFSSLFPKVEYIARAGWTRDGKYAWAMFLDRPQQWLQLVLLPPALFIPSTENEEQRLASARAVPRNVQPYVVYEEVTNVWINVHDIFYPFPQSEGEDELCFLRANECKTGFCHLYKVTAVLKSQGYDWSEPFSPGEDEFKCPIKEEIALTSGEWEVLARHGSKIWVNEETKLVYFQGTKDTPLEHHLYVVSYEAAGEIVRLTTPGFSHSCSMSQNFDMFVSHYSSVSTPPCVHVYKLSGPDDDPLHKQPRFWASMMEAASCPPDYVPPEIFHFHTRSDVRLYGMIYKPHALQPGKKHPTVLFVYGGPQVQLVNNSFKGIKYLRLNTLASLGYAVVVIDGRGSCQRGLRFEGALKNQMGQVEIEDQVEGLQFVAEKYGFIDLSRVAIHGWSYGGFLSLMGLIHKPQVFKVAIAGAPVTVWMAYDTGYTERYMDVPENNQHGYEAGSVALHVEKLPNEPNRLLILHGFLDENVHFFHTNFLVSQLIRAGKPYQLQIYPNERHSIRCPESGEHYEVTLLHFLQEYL

`C[C@@H](c1ccc(-c2ccc(F)cc2)cc1)[C@H](N)C(=O)N1CC[C@H](F)C1` had a clearance in data set [1] of 8.6 mL/min/kg. In addition, in [2], the bioavailability (commonly dose-corrected exposure relative to a reference, in per cent) came out at 85%.

In the case of `CN(C)C(=O)[C@@H]([C@H]1CC[C@H](c2cccc3ncnn32)CC1)[C@H](N)C(=O)N1CC[C@H](F)C1`, the half-life (as a rule, the time needed for the level to fall by half in the phase considered) in [3] is 0.54 h. For the same compound, the bioavailability in data set [4] was 31%.

For the compound `COc1cc([C@H]2CC[C@H]([C@H](C(=O)N(C)C)[C@H](N)C(=O)N3CCC(F)(F)C3)CC2)nc(OC)n1`, on Dipeptidyl peptidase 8, the IC50 (in general, the point on the concentration scale where inhibition reaches its midpoint) is above 100 µM.

`CN(C)C(=O)[C@@H](c1ccc(-c2ccc(F)cc2)cc1)[C@H](N)C(=O)N1CC[C@H](F)C1` had a clearance in data set [1] of 4.8 mL/min/kg. Besides, the Activity with Mus musculus [5] worked out at 21%.

In turn, `CN(C)C(=O)[C@@H]([C@H]1CC[C@H](c2ccc3ncnn3c2)CC1)[C@H](N)C(=O)N1CCC(F)(F)C1` had a half-inhibitory concentration (IC50) in [6] above 90 µM. The area under the curve (AUC) – broadly, the area under the concentration-time curve, a measure of exposure – in data set [7] came out at 4.4 µM·h; in the data set on Canis familiaris, 46 µM·h; in data set [13], 6.5 µM·h. The clearance turned out to be 5.3 mL/min/kg in [1] and 5.6 mL/min/kg in [14]. For the same compound, the figures for the bioavailability in [2], in [12] and in [17] were 63%, 100% and 97%, respectively. For the same compound, the Cmax – broadly, the peak of the concentration-time curve – in [8] was 3.3 µM; in data set [10], 16 µM; in [15], 2.8 µM. Moreover, the half-life is 4.1 h in [9], 3.9 h in data set [11] and 4.1 h in data set [16]. The same compound showed an Activity in the data set with Mus musculus [18] of 23%.

Consider `CN(C)C(=O)[C@@H]([C@H]1CC[C@H](c2cccc3ncnn32)CC1)[C@H](N)C(=O)N1CCC(F)(F)C1`, for which the half-life in data set [3] is 2.9 h. This compound yielded a bioavailability in data set [4] of 98%. Moreover, in data set [19], the clearance is 40 mL/min/kg.

`COc1cc([C@H]2CC[C@@H]([C@H](C(=O)N(C)C)[C@H](N)C(=O)N3CCC(F)(F)C3)CC2)nc(OC)n1` registered a half-maximal inhibitory concentration (IC50) against Dipeptidyl peptidase 8 above 100 µM.

For `CN(C)C(=O)[C@@H](c1ccc(-c2ccc3ncnn3c2)cc1)[C@H](N)C(=O)N1CC[C@H](F)C1`, in data set [1], the clearance came out at 7 mL/min/kg.

As for `CC(=O)N[C@H]1CC[C@H]([C@H](C)[C@H](N)C(=O)N2CC[C@H](F)C2)CC1`, the half-maximal inhibitory concentration (IC50) (at Dipeptidyl peptidase 9; in [6]) was above 100 µM throughout. The compound also returned a clearance in [1] of 42 mL/min/kg. For the same compound, the bioavailability in [2] came to 56%. This compound also returned an Activity in the data set with Mus musculus [5] of 26%.
